Data published in ChEMBL document CHEMBL2150943, “SAR and LC/MS studies of β-lactamic inhibitors of human fatty acid amide hydrolase (hFAAH): evidence of a nonhydrolytic process” (J Med Chem, 2011).
Where “and” joins values, the source holds several entries; their conditions need not be identical. Equal entries are not always repeated. Calls of active or inactive are those of the source. The calls are words filed in the database; no cut-off is given here.

What was measured:
[1] = target: T1, Fatty-acid amide hydrolase 1 (Homo sapiens, UniProt O00519); assay: Reversible inhibition of human recombinant FAAH assessed as hydrolysis of [3H]-AEA after 10 mins by liquid scintillation counting
T1 sequence (O00519 whole entry): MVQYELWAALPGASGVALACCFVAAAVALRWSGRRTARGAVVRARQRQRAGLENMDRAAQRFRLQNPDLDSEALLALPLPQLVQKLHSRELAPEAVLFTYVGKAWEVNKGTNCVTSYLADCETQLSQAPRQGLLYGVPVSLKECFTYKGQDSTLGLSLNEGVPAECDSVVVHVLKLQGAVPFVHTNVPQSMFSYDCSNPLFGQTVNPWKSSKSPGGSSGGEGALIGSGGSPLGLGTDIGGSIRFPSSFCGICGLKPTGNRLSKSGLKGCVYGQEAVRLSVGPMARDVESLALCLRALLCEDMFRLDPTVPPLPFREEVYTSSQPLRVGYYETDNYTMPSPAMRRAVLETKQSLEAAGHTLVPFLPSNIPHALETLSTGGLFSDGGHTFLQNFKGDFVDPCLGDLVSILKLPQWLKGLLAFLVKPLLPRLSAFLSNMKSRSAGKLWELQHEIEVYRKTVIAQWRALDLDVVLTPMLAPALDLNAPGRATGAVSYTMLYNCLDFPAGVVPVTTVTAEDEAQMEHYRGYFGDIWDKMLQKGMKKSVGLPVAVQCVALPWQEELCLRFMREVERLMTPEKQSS
Summary of the method: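 In-house recombinant human FAAH (6 μg) in 10 mM Tris-HCl, 1 mM EDTA, 0.1% (w/v) BSA, pH 7.4. Compound in DMSO, or DMSO alone, with [3H]-AEA (2 μM final, 50,000 dpm) for 10 min at 37 °C. Stopped on ice with chloroform/methanol (1:1). Aqueous phase counted for [3H]-ethanolamine; buffer-only blank subtracted. IC50 from three independent experiments in duplicate.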

[2] = Metabolic stability of the compound in mouse liver homogenate assessed as compound hydrolysis at 10^-5 M after 90 mins by HPLC/MS analysis; format: ADME, tissue-based; conditions: read-out: Drug metabolism
Summary of the method: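 Mouse liver homogenised in Tris buffer pH 7.4 and spun at 800g for 15 min; supernatant used (22.5 μg/tube). Compound incubated in TE buffer (10 mM Tris-HCl, 1 mM EDTA, 0.1% BSA, pH 7.4) for 90 min at 37 °C. Proteins removed and supernatant concentrated. HPLC/MS followed the parent [M+H]+ AUC against an internal standard, normalised to boiled homogenate. Mean ± SEM, 3 experiments in duplicate.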

[3] = target: T2, Fatty-acid amide hydrolase 1 (Mus musculus) (UniProt O08914); assay: Activity of mouse liver homogenate FAAH assessed as compound hydrolysis at 10^-5 M after 90 mins by HPLC/MS analysis; format: tissue-based
T2 sequence (whole entry): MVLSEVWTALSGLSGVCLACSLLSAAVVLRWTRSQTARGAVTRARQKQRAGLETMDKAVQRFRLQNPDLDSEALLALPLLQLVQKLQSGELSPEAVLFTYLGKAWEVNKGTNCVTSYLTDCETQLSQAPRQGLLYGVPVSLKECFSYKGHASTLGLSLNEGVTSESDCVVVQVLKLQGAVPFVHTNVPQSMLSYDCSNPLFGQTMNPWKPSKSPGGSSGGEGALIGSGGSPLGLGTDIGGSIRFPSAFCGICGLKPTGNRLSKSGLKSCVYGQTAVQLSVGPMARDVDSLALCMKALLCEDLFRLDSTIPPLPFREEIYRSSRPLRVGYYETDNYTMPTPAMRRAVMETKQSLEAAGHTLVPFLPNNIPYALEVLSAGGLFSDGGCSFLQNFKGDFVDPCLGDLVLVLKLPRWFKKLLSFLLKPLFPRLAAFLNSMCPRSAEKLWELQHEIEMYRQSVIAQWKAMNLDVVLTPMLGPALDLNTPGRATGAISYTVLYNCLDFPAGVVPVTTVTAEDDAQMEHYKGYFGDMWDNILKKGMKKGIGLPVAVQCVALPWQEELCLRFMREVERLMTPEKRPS
Summary of the method: (§1)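 Mouse liver homogenate (800g supernatant from Tris pH 7.4; 22.5 μg/tube) incubated with compound in TE buffer (10 mM Tris-HCl, 1 mM EDTA, 0.1% BSA, pH 7.4), 37 °C, 90 min, with or without preincubation with FAAH inhibitor (5.10^-5 M). Parent and ring-opened product measured by HPLC/MS as AUC ratio to internal standard, normalized to heat-inactivated homogenate. Three independent experiments in duplicate.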

[4] = target: T2, Fatty-acid amide hydrolase 1 (Mus musculus); assay: Activity of mouse liver homogenate FAAH assessed as compound hydrolysis at 10^-5 M after 90 mins by HPLC/MS analysis in presence of URB-597; format: tissue-based; summary of the method: as §1
[5] = target: T3, Fatty-acid amide hydrolase 1 (Homo sapiens) (UniProt O00519); assay: Activity of human recombinant FAAH assessed as compound hydrolysis at 10^-5 M after 90 mins by HPLC/MS analysis
T3 sequence (whole entry): T1 sequence (O00519 whole entry)
Summary of the method: (§2)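 Recombinant human FAAH (90 μg/tube), made in-house, incubated with compound in TE buffer (10 mM Tris-HCl, 1 mM EDTA, 0.1% w/v BSA, pH 7.4) at 37 °C for 90 min, with or without preincubation with FAAH inhibitor at 5.10^-5 M. Proteins precipitated by centrifugation and supernatant concentrated. Parent [M+H]+ quantified by HPLC/MS as AUC ratio to internal standard, normalized to boiled-enzyme blank. Three independent experiments in duplicate.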

[6] = target: T3, Fatty-acid amide hydrolase 1 (Homo sapiens); assay: Activity of human recombinant FAAH assessed as compound hydrolysis at 10^-5 M after 90 mins by HPLC/MS analysis in presence of URB-597; summary of the method: as §2
[7] = target: T2, Fatty-acid amide hydrolase 1 (Mus musculus); assay: Activity of mouse liver homogenate FAAH assessed as compound hydrolysis at 10^-5 M after 90 mins by HPLC/MS analysis in presence of PF-750; format: tissue-based; summary of the method: as §1
[8] = target: T3, Fatty-acid amide hydrolase 1 (Homo sapiens); assay: Activity of human recombinant FAAH assessed as compound hydrolysis at 10^-5 M after 90 mins by HPLC/MS analysis in presence of PF-750; summary of the method: as §2
[9] = target: T1, Fatty-acid amide hydrolase 1; assay: Irreversible inhibition of human recombinant FAAH assessed as hydrolysis of [3H]-AEA after 10 mins by liquid scintillation counting

| SMILES | IC50 ([1]; read-out: IC50) | IC50 ([1]; read-out: pIC50 (converted)) | metabolised at 1.5 h, 10 µM [2] | Activity [4] | Activity [5] | Activity [6] | Activity [7] | Activity [8] | further results |
| --- | --- | --- | --- | --- | --- | --- | --- | --- | --- |
| C=CCCCN1C[C@@H]([C@@H](C)OC(=O)CCCc2ccccc2)C1=O | 82800 nM | 83200 nM |  |  |  |  |  |  |  |
| C=CCCC(=O)N1C[C@@H]([C@@H](C)OC(=O)CCCc2ccccc2)C1=O |  |  | > 80% |  |  |  |  |  | pIC50 [1]: 8.27 |
| CCCCC/C=C\C/C=C\C/C=C\C/C=C\CCCC(=O)NCCO |  |  |  | inactive | Active | inactive | inactive | inactive | Activity [3]: Active |
| C=CCCC(=O)N1CC([C@@H](C)OCCCCc2ccccc2)C1 | 2900 nM | 2880 nM |  |  |  |  |  |  |  |
| C=CCCC(=O)N1C[C@@H]([C@@H](C)OCCCCc2ccccc2)C1=O |  |  | > 80% | inactive | inactive | inactive | Active | inactive | IC50 [9]: 8 nM and 8.13 nM |
